Reference: ChEMBL document CHEMBL1671663, “In vivo characterization of the peptide deformylase inhibitor LBM415 in murine infection models” (Antimicrob Agents Chemother, 2009)
In brackets after ≈: the same amount, converted by molar mass. Activity calls are given as the source filed them. The rule behind the calls is not given here.

Legend:
Streptococcus pneumoniae [1] = assay: Antimicrobial activity against multiple drug-resistant Streptococcus pneumoniae ATCC 700677 by broth microdilution method; format: functional
How it was run: (§1)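 MICs determined by broth microdilution following CLSI guidelines. Inocula came from overnight Mueller-Hinton broth (ATCC 49951, NB01021) or overnight Trypticase soy agar culture (ATCC 6301). ATCC 6303 and ATCC 700677 came from a 5-h log culture in Todd-Hewitt broth–30% horse serum.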

Streptococcus pneumoniae [2] = assay: Antimicrobial activity against Streptococcus pneumoniae ATCC 6303 by broth microdilution method; format: functional; how it was run: as §1
Staphylococcus aureus [3] = assay: Antimicrobial activity against methicillin-susceptible Staphylococcus aureus ATCC 49951 by broth microdilution method; format: functional; how it was run: as §1
Staphylococcus aureus [4] = assay: Antimicrobial activity against methicillin-susceptible Staphylococcus aureus ATCC 13709 by broth microdilution method; format: functional
How it was run: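 MIC by broth microdilution following CLSI guidelines.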

Streptococcus pneumoniae [5] = assay: Antimicrobial activity against Streptococcus pneumoniae ATCC 6301 by broth microdilution method; format: functional; how it was run: as §1
Staphylococcus aureus [6] = assay: Antimicrobial activity against methicillin-resistant Staphylococcus aureus NB01021 by broth microdilution method; format: functional; how it was run: as §1
Streptococcus pneumoniae [7] = assay: Antimicrobial activity against multiple drug resistant Streptococcus pneumoniae ATCC 700677 infected in po dosed BALB/c mouse administered twice daily for 3 days; format: functional; conditions: ATCC 700677, po, 72 h
How it was run: (§2)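 Female BALB/c mice (19–23 g) infected intraperitoneally with ATCC 700677 from a 5-h Todd-Hewitt–30% horse serum log culture, suspended in 5% hog mucin, 1.5 × 10^7 to 2 × 10^7 CFU/mouse. Groups of 5–6, typically three dose levels; vehicle controls. Dosed 1, 5, 17, 27, 42, 51 h post-infection. ED50 from day-8 survival by probit analysis, with 95% CI.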

Staphylococcus aureus [8] = assay: Antimicrobial activity against methicillin-resistant Staphylococcus aureus NB01021 infected in sc dosed BALB/c mouse administered 0, 4, 23 hrs post infection; format: functional
How it was run: (§3)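 Female BALB/c mice (19–23 g) infected intraperitoneally with MRSA NB01021 in 5% hog gastric mucin, 2.1 × 10^7 to 2.8 × 10^7 CFU/mouse (0.3 ml), 10–100× minimal lethal dose. Three dose levels, groups of 5–6; vehicle controls. Treatment 0, 4 and 23 h post-infection. Observed 8 days; ED50 with 95% CI by probit analysis of day-8 survival.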

Staphylococcus aureus [9] = assay: Antimicrobial activity against methicillin susceptible Staphylococcus aureus ATCC 13709 infected in po dosed NMRI mouse treated 1 and 5 hrs post infection; format: functional; conditions: ATCC 13709, po
How it was run: (§4)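 Intraperitoneal infection (0.3 ml/mouse, 10 to 100 times minimal lethal dose) with inoculum in 0.86% NaCl; ATCC 49951 grown overnight in Mueller-Hinton broth (1.7 × 10^7 to 2.2 × 10^7 CFU/mouse), ATCC 13709 in tryptic soy broth (7.3 × 10^7 to 2 × 10^8 CFU/mouse). Groups of 5 to 6 mice, typically three doses, treated 1 and 5 h postinfection; vehicle controls. ED50 by probit analysis of day-8 survival.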

Streptococcus pneumoniae [10] = assay: Antimicrobial activity against Streptococcus pneumoniae ATCC 6303 infected in po dosed BALB/c mouse pneumonia model assessed as complete eradication of bacteria administered twice daily 3 days starting 16 hrs post infection; format: functional
How it was run: (§5)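 Anesthetized (ketamine/xylazine) female BALB/c mice (19 to 22 g) inoculated intranasally with 50 µl log-phase culture (1.4 × 10^5 CFU/mouse). Oral treatment, six mice per group, at 16, 27, 40, 51, 64 and 75 h postinfection; vehicle controls. Lungs harvested one day after last dose, homogenized, plated; log10 CFU/lung. Deaths assigned 9 log10 CFU/lung; Kruskal-Wallis with Dunn's test versus control.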

[11] = AUC in CD1 mouse at 20 mg/kg, po by liquid chromatography/mass spectroscopy; format: ADME, organism-based; design: dose 20 mg/kg, route oral; conditions: plasma
How it was run: (§6)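 CD1 mice given 20 mg/kg p.o. or 5 mg/kg i.v.; blood sampled from three mice per time point, first at 0.083 h (i.v.) or 0.25 h (p.o.), last at 24 h. Plasma separated by centrifugation (10,000 rpm, 10 min, 4°C), stored at −80°C, assayed by LC/MS. Mean concentration-time course used for parameters; F from ratio of dose-normalized AUCs; C0 extrapolated from i.v. curve.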

Staphylococcus aureus [12] = assay: Antimicrobial activity against multiple drug resistant Staphylococcus aureus NB01021 infected in immunocompetent NMRI mouse soft tissue infection model assessed as reduction in thigh bacterial load at 5.6 mg/kg, po administered thrice a day for 2 days; format: functional
How it was run: (§7)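 Thigh infection: 50 µl of freshly prepared NB01021 suspension (3.8 × 10^6 CFU/thigh) injected intramuscularly into the left hind thigh of female NMRI mice (20–23 g). Oral doses at 0, 4, 8, 24, 28, 32 h; vehicle controls. Thighs excised 18 h after last dose, homogenized in saline and plated on blood agar (detection limit 100 CFU/thigh). Medians compared to controls by Mann-Whitney rank sum test.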

Staphylococcus aureus [13] = assay: Antimicrobial activity against multiple drug resistant Staphylococcus aureus NB01021 infected in immunocompetent NMRI mouse soft tissue infection model assessed as reduction in thigh bacterial load at 16.7 mg/kg, po administered thrice a day for 2 days; format: functional; how it was run: as §7
Streptococcus pneumoniae [14] = assay: Antimicrobial activity against Streptococcus pneumoniae ATCC 6303 infected in BALB/c mouse pneumonia model assessed as reduction in lung bacterial load at 40 mg/kg, po administered twice daily 3 days starting 16 hrs post infection; format: functional; how it was run: as §5
Mus musculus [15] = assay: Cmax in CD1 mouse at 20 mg/kg, po by liquid chromatography/mass spectroscopy; format: ADME, organism-based; design: dose 20 mg/kg, route oral; conditions: in vivo; how it was run: as §6
[16] = Tmax in CD1 mouse at 20 mg/kg, po by liquid chromatography/mass spectroscopy; format: ADME, organism-based; design: dose 20 mg/kg, route oral; conditions: in vivo; how it was run: as §6
Staphylococcus aureus [17] = assay: Antimicrobial activity against multiple drug resistant Staphylococcus aureus NB01021 infected in immunocompetent NMRI mouse soft tissue infection model assessed as reduction in thigh bacterial load at 50 mg/kg, po administered thrice a day for 2 days; format: functional; how it was run: as §7
[18] = Bioavailability in CD1 mouse at 20 mg/kg, po by liquid chromatography/mass spectroscopy; conditions: in vivo
Streptococcus pneumoniae [19] = assay: Antimicrobial activity against multiple drug resistant Streptococcus pneumoniae ATCC 700677 infected in sc dosed BALB/c mouse administered twice daily for 3 days; format: functional; conditions: ATCC 700677, sc, 72 h; how it was run: as §2
[20] = AUC in CD1 mouse at 5 mg/kg, iv by liquid chromatography/mass spectroscopy; format: ADME, organism-based; design: dose 5 mg/kg, route intravenous; conditions: plasma; how it was run: as §6
Staphylococcus aureus [21] = assay: Antimicrobial activity against methicillin-resistant Staphylococcus aureus NB01021 infected in po dosed BALB/c mouse administered 0, 4, 23 hrs post infection; format: functional; how it was run: as §3
Streptococcus pneumoniae [22] = assay: Antimicrobial activity against Streptococcus pneumoniae ATCC 6303 infected in BALB/c mouse pneumonia model assessed as reduction in lung bacterial load at 80 mg/kg, po administered twice daily 3 days starting 16 hrs post infection; format: functional; how it was run: as §5
Mus musculus [23] = assay: Drug concentration at time zero in CD1 mouse at 5 mg/kg, iv by liquid chromatography/mass spectroscopy; format: ADME, organism-based; design: dose 5 mg/kg, route intravenous; conditions: in vivo; how it was run: as §6
Streptococcus pneumoniae [24] = assay: Antimicrobial activity against Streptococcus pneumoniae ATCC 6301 infected in po dosed NMRI mouse administered thrice daily for 4 days; conditions: ATCC 6301, po, 96 h
Staphylococcus aureus [25] = assay: Antimicrobial activity against methicillin susceptible Staphylococcus aureus ATCC 49951 infected in po dosed NMRI mouse treated 1 and 5 hrs post infection; format: functional; conditions: ATCC 49951, po; how it was run: as §4
[26] = Volume of distribution at steady state in CD1 mouse at 5 mg/kg, iv by liquid chromatography/mass spectroscopy; format: ADME, organism-based; design: dose 5 mg/kg, route intravenous; conditions: in vivo, read-out: Vdss; how it was run: as §6
[27] = Clearance in CD1 mouse at 5 mg/kg, iv by liquid chromatography/mass spectroscopy; format: ADME, organism-based; design: dose 5 mg/kg, route intravenous; conditions: in vivo; how it was run: as §6
Staphylococcus aureus [28] = assay: Antimicrobial activity against methicillin susceptible Staphylococcus aureus ATCC 49951 infected in sc dosed NMRI mouse treated 1 and 5 hrs post infection; format: functional; conditions: ATCC 49951, sc; how it was run: as §4
Streptococcus pneumoniae [29] = assay: Antimicrobial activity against Streptococcus pneumoniae ATCC 6303 infected in BALB/c mouse pneumonia model assessed as complete eradication of bacteria at 40 mg/kg, po administered twice daily 3 days starting 16 hrs post infection; format: functional, organism-based; design: dose 40 mg/kg; how it was run: as §5
Streptococcus pneumoniae [30] = assay: Antimicrobial activity against Streptococcus pneumoniae ATCC 6303 infected in BALB/c mouse pneumonia model assessed as reduction in lung bacterial load at 20 mg/kg, po administered twice daily 3 days starting 16 hrs post infection; format: functional; how it was run: as §5

| SMILES | MIC (Streptococcus pneumoniae [1]) [µg/mL] | MIC (Streptococcus pneumoniae [2]) [µg/mL] | MIC (Staphylococcus aureus [3]) [µg/mL] | MIC (Staphylococcus aureus [4]) [µg/mL] | MIC (Streptococcus pneumoniae [5]) [µg/mL] | MIC (Staphylococcus aureus [6]) [µg/mL] | ED50 (Streptococcus pneumoniae [7]) [mg/kg] | ED50 (Staphylococcus aureus [8]) [mg/kg] | ED50 (Staphylococcus aureus [9]) [mg/kg] | ED50 (Staphylococcus aureus [21]) [mg/kg] | ED50 (Streptococcus pneumoniae [24]) [mg/kg] | ED50 (Staphylococcus aureus [25]) [mg/kg] | ED50 (Staphylococcus aureus [28]) [mg/kg] | further results |
| --- | --- | --- | --- | --- | --- | --- | --- | --- | --- | --- | --- | --- | --- | --- |
| CC[C@H]1OC(=O)[C@H](C)C(=O)[C@H](C)[C@@H](O[C@@H]2O[C@H](C)C[C@H](N(C)C)[C@H]2O)[C@](C)(OC)C[C@@H](C)C(=O)[C@H](C)[C@H]2N(CCCCn3cnc(-c4cccnc4)c3)C(=O)O[C@]12C [TELITHROMYCIN] | ≤ 0.25 | ≤ 0.125 | 0.25 (≈ 0.308 µM) | ≤ 0.125 | ≤ 0.125 | > 64 | 13.2 | – | – | – | – | – | – | – |
| CC1(C)S[C@@H]2[C@H](NC(=O)Cc3ccccc3)C(=O)N2[C@H]1C(=O)O [PENICILLIN G] | 32 (≈ 95.7 µM) | 0.06 (≈ 0.179 µM) | ≤ 0.125 | ≤ 0.125 | 0.03 (≈ 0.0897 µM) | 64 (≈ 191 µM) | – | > 135 | – | – | – | – | – | – |
| CC1(C)S[C@@H]2[C@H](NC(=O)COc3ccccc3)C(=O)N2[C@H]1C(=O)O [PENICILLIN V] | – | – | – | – | – | – | > 60 | – | – | – | – | – | – | – |
| CCCC[C@H](CN(O)C=O)C(=O)N1CCC[C@H]1C(=O)Nc1ccc(F)c[n+]1[O-] | 0.5 (≈ 1.26 µM) | 2 (≈ 5.05 µM) | 0.125 (≈ 0.315 µM) | 4 (≈ 10.1 µM) | 0.125 (≈ 0.315 µM) | 2 (≈ 5.05 µM) | 36.6 | 0.7 | 13.2 | 5.9 | 6.4 | 2.3 | 1.1 | ED50 (Streptococcus pneumoniae [10]): 23.3 mg/kg; AUC [11]: 5700 ng·h/mL; log10cfu (Staphylococcus aureus [12]): 6.3; log10cfu (Staphylococcus aureus [13]): 5.6; log10cfu (Streptococcus pneumoniae [14]): <2; Cmax (Mus musculus [15]): 4250 ng/mL; Tmax [16]: 30 min; log10cfu (Staphylococcus aureus [17]): 3.6; bioavailability [18]: 53%; ED50 (Streptococcus pneumoniae [19]): 4.8 mg/kg; AUC [20]: 2690 ng·h/mL; log10cfu (Streptococcus pneumoniae [22]): 2.3; Drug uptake (Mus musculus [23]): 5361 ng/mL; Vd [26]: 3.12 L/kg; clearance [27]: 30.8 mL/min/kg; Activity (Streptococcus pneumoniae [29]): Active; log10cfu (Streptococcus pneumoniae [30]): 5.1 |
| CC(=O)NC[C@H]1CN(c2ccc(N3CCOCC3)c(F)c2)C(=O)O1 [LINEZOLID] | 0.25 (≈ 0.741 µM) | – | 1 (≈ 2.96 µM) | 1 (≈ 2.96 µM) | – | 1 (≈ 2.96 µM) | – | – | 10.3 | 2 | 5.6 | 7 | 7.4 | – |
